In experiment [1] the test system is MRSA1 (methicillin resistant S. aureus). Nature of the experiment: Zone of inhibition against MDR clinical isolate. Particulars: for zone of inhibition at 15 µg/mL: Staphylococcus aureus, read-out: Diameter of zone inhibition. It counts as cell-based.
The next experiment has as its system C. albicans. Kind of experiment: Agar diffusion method, zone of inhibition. Particulars: for zone of inhibition at 10 µg/mL / zone of inhibition at 15 µg/mL: Candida albicans, 24 h, read-out: Diameter of zone inhibition; for Diameter of zone inhibition: C. albicans, average of triplicate. In kind it is cell-based, Candida albicans. In outline:
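For agar diffusion against C. albicans, each test compound (1 mg) was dissolved in 1 mL DMSO and diluted to 10 mL with sterile water (100 μg mL⁻¹ stock). The solution was placed in the agar, and the inhibition zone diameter was read after 24 h. Values are the average of triplicate readings.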

The subject of experiment [2] is K. pneumoniae (MDR clinical isolate). Kind of experiment: Zone of inhibition against MDR clinical isolate. In kind it is cell-based. As to conditions: for zone of inhibition at 15 µg/mL: Klebsiella pneumoniae, read-out: Diameter of zone inhibition.
Experiment [3] deals with P. phaseolicola (GSPB 2828). Nature of the experiment: Agar diffusion method, zone of inhibition. In kind it is cell-based, Pseudomonas phaseolicola. As to conditions: for zone of inhibition at 10 µg/mL / zone of inhibition at 15 µg/mL: Pseudomonas, 24 h, read-out: Diameter of zone inhibition. In outline: (§1)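 Bacterial strains were tested by agar diffusion on nutrient agar (peptone 5 and meat extract 3 g L⁻¹ in distilled water, pH 7.0, 2% agar, autoclaved 121 °C for 20 min). Each test compound (1 mg) was dissolved in 1 mL DMSO and made up to 10 mL with sterile water (100 μg mL⁻¹ stock). The solution was placed in the agar, and inhibition zones were measured after 24 h incubation. Values are the mean of triplicate readings.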
(In general: A growth-free zone around the sample is the usual read-out of agar diffusion tests.)

The test system of the next experiment is Gram-positive bacteria. Nature of the experiment: Agar diffusion method. It counts as cell-based, S. aureus (ATCC 25923) and S. pyogenes (ATCC 19615). Particulars: summary of Table 1. Put shortly: as §1
The next experiment concerns P. fluorescens (S 97). Nature of the experiment: Agar diffusion method, zone of inhibition. In kind it is cell-based, Pseudomonas fluorescens. Particulars: for zone of inhibition at 10 µg/mL / zone of inhibition at 15 µg/mL: Pseudomonas fluorescens, 24 h, read-out: Diameter of zone inhibition; for Diameter of zone inhibition: P. fluorescens (S 97), average of triplicate. Put shortly: as §1

The next experiment relates to S. aureus (ATCC 25923). Kind of experiment: Agar diffusion method, zone of inhibition. Particulars: for zone of inhibition at 10 µg/mL / zone of inhibition at 15 µg/mL: Staphylococcus aureus, ATCC25923, 24 h, read-out: Diameter of zone inhibition. In kind it is cell-based, Staphylococcus aureus. Put shortly: as §1
In another experiment the test system is S. pyogenes (ATCC 19615). Nature of the experiment: Agar diffusion method, zone of inhibition. In kind it is cell-based, Streptococcus pyogenes. As to conditions: Streptococcus pyogenes, ATCC19615, 24 h, read-out: Diameter of zone inhibition.
Another experiment concerns Gram-negative bacteria. Nature of the experiment: Agar diffusion method. It counts as cell-based, P. phaseolicola (GSPB 2828) and P. fluorescens (S 97). As to conditions: summary of Table 1. In outline: as §1
In experiment [4] the test system is MRSA1 (methicillin resistant S. aureus). Kind of experiment: Minimal inhibitory concentration. It counts as cell-based. In outline: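 Broth microdilution against MDR clinical isolates: 80 μl Mueller–Hinton broth plus 20 μl tween 80 received 100 μl test compound, then two-fold serial dilution. Each well was inoculated with 100 μl of 0.5 McFarland suspension ([…]) and incubated covered at 35 ± 2 °C for 24 h. MIC is the lowest concentration inhibiting growth.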

≈ marks a conversion by molar mass, not a printed value.

Broadly, the zone of inhibition is the size of the clear area around the sample on an inoculated plate. For orientation: MIC means the lowest concentration that inhibits growth of the organism.

Turning to `CCOC(=O)C1=C(C)N2NC(C)(c3ccccc3O)N(C(Cc3c[nH]c4ccccc34)C(=O)O)C2=NC1c1ccc(Cl)cc1` (stereo not shown) [Compound 3d, 2-(5-(4-Chlorophenyl)-6-(ethoxycarbonyl)-2-(2-hydroxyphenyl)-2,7-dimethyl-1,2-dihydro-[1,2,4]triazolo[1,5-a]pyrimidin-3(5H)-yl)-3-(1H-indol-3-yl)propanoic acid], the zone of inhibition at 15 µg/mL stood at 6 mm in [1], 10 mm in the experiment on C. albicans, 6 mm in experiment [2] and 23 mm in [3]. For the same compound, the zone of inhibition at 10 µg/mL in the experiment on C. albicans is 9 mm; in [3], 11 mm; with P. fluorescens (S 97), 10 mm. The “Activity against Gram-positive bacteria” value in the experiment on Gram-positive bacteria is “active”.

Turning to `CC(=O)C1=C(C)N2NC(c3ccccc3O)N(C(C)C(=O)O)C2=NC1c1ccc(Cl)cc1` (stereo not shown) [Compound 2a, 2-(6-Acetyl-5-(4-chlorophenyl)-2-(2-hydroxyphenyl)-7-methyl-1,2-dihydro-[1,2,4]triazolo[1,5-a]pyrimidin-3(5H)-yl)propanoic acid], the zone of inhibition at 10 µg/mL in the experiment on S. aureus (ATCC 25923) stood at 10 mm; in the experiment with S. pyogenes (ATCC 19615), 12 mm; in the experiment with P. fluorescens (S 97), 16 mm. Besides, in the experiment on S. aureus (ATCC 25923), the zone of inhibition at 15 µg/mL turned out to be 16 mm.

For the compound `CC(C(=O)O)N1C2=NC(c3ccc(Cl)cc3)C3=C(CCCC3=O)N2NC1(C)c1ccccc1O` (stereo not shown) [Compound 6, 2-(5-(4-Chlorophenyl)-2-(2-hydroxyphenyl)-2-methyl-6-oxo-1,2,6,7,8,9-hexahydro-[1,2,4]triazolo[1,5-a]quinazolin-3(5H)-yl)propanoic acid], the zone of inhibition at 10 µg/mL with S. aureus (ATCC 25923) amounted to 15 mm; in the experiment with C. albicans it was 7 mm; with S. pyogenes (ATCC 19615), 10 mm; in the experiment on P. fluorescens (S 97) it was 19 mm. For the same compound, the zone of inhibition at 15 µg/mL in the experiment on S. aureus (ATCC 25923) was found to be 25 mm; in [1] it was 10 mm; in the experiment on C. albicans, 8 mm; in experiment [2], 22 mm; in [3], 29 mm; in the experiment on S. pyogenes (ATCC 19615) it was 24 mm. Besides, in the experiment on Gram-negative bacteria, the “Activity against Gram-negative bacteria” value is reported as “active”.

On to `CCOC(=O)C1=C(C)N2NC(C)(c3ccccc3O)N(C(C)C(=O)O)C2=NC1c1ccc(Cl)cc1` (stereo not shown) [Compound 3b, 2-(5-(4-Chlorophenyl)-6-(ethoxycarbonyl)-2-(2-hydroxyphenyl)-2,7-dimethyl-1,2-dihydro-[1,2,4]triazolo[1,5-a]pyrimidin-3(5H)-yl)propanoic acid], for which the zone of inhibition at 10 µg/mL in the experiment with S. aureus (ATCC 25923) worked out at 12 mm; in the experiment with C. albicans it was 10 mm. Moreover, the zone of inhibition at 15 µg/mL in the experiment with S. aureus (ATCC 25923) is 25 mm; in experiment [1], 12 mm; with C. albicans it was 12 mm; in experiment [2], 27 mm; with S. pyogenes (ATCC 19615) it was 24 mm. Besides, the “Activity against Gram-negative bacteria” value in the experiment on Gram-negative bacteria is given as “active”.

For the compound `CC(=O)OCC1=C(C(=O)O)N2C(=O)[C@@H](NC(=O)Cc3cccs3)[C@H]2SC1` [Cephalothin, reference compound], in the experiment with S. aureus (ATCC 25923), the zone of inhibition at 10 µg/mL is 28 mm and the zone of inhibition at 15 µg/mL was determined as 28 mm. In the experiment on S. pyogenes (ATCC 19615), the zone of inhibition at 10 µg/mL amounted to 30 mm and the zone of inhibition at 15 µg/mL stood at 30 mm.

For the compound `O=C(N[C@H](CO)[C@H](O)c1ccc([N+](=O)[O-])cc1)C(Cl)Cl` [Chloramphenicol, reference compound], in [3], the zone of inhibition at 10 µg/mL was 25 mm and the zone of inhibition at 15 µg/mL came out at 25 mm. Besides, in the experiment on P. fluorescens (S 97), the zone of inhibition at 10 µg/mL was found to be 30 mm and the zone of inhibition at 15 µg/mL was 30 mm.

Take “2-(5-(4-Chlorophenyl)-6-cyano-2-(2-hydroxyphenyl)-7-imino-2-methyl-1,2-dihydro-[1,2,4]triazolo[1,5-a]pyrimidin-3(7H)-yl)-3-(1H-indol-3-yl)propanoic acid [Compound 8d]”: the “Diameter of zone inhibition” value worked out at 29 mm in the experiment on S. aureus (ATCC 25923) (S. aureus (ATCC 25923), 15 μg mL^−1, 24 h, average of triplicate); 25 mm in experiment [1] (MRSA1 clinical isolate, 15 μg mL^−1); 6 mm in the experiment on C. albicans (10 μg mL^−1, 24 h); 7 mm with C. albicans (15 μg mL^−1, 24 h); 10 mm in experiment [2] (MDR K. pneumoniae clinical isolate, 15 μg mL^−1); 24 mm in experiment [3] (P. phaseolicola (GSPB 2828), 15 μg mL^−1, 24 h, average of triplicate). The “Diameter of zone inhibition” value with P. fluorescens (S 97) (10 μg mL^−1, 24 h) is recorded as 12 mm; in the experiment with P. fluorescens (S 97) (15 μg mL^−1, 24 h), 22 mm. In the experiment with Gram-positive bacteria, the “Activity against Gram-positive bacteria” value is “active”. Also, in [4] (MRSA1 clinical isolate, Table 2), the minimal inhibitory concentration (MIC) is 50 µg/mL.

On to `CC(C(=O)O)N1C2=NC(c3ccc(Cl)cc3)C3=C(CC(C)(C)CC3=O)N2NC1(C)c1ccccc1O` (stereo not shown) [Compound 7, 2-(5-(4-Chlorophenyl)-2-(2-hydroxyphenyl)-2,8,8-trimethyl-6-oxo-1,2,6,7,8,9-hexahydro-[1,2,4]triazolo[1,5-a]quinazolin-3(5H)-yl)propanoic acid], for which the zone of inhibition at 10 µg/mL with S. aureus (ATCC 25923) was determined as 15 mm; in the experiment on C. albicans, 10 mm; in experiment [3], 19 mm; in the experiment with S. pyogenes (ATCC 19615), 12 mm. The zone of inhibition at 15 µg/mL came out at 23 mm in the experiment with S. aureus (ATCC 25923); 8 mm in experiment [1]; 11 mm in the experiment with C. albicans; 20 mm in [2]; 20 mm with S. pyogenes (ATCC 19615). Moreover, the “Activity against Gram-negative bacteria” value with Gram-negative bacteria is given as “active”.

As for `CC(=O)C1=C(C)N2NC(c3ccccc3O)N(C(Cc3c[nH]c4ccccc34)C(=O)O)C2=NC1c1ccc(Cl)cc1` (stereo not shown) [Compound 2c, 2-(6-Acetyl-5-(4-chlorophenyl)-2-(2-hydroxyphenyl)-7-methyl-1,2-dihydro-[1,2,4]triazolo[1,5-a]pyrimidin-3(5H)-yl)-3-(1H-indol-3-yl)propanoic acid], the zone of inhibition at 15 µg/mL came out at 26 mm in [1]; 9 mm in the experiment with C. albicans; 8 mm in experiment [2]; 23 mm in [3]; 22 mm with P. fluorescens (S 97). Besides, the zone of inhibition at 10 µg/mL with C. albicans came out at 6 mm; in [3], 11 mm; in the experiment on P. fluorescens (S 97) it was 12 mm. Besides, the “Activity against Gram-positive bacteria” value in the experiment on Gram-positive bacteria is “active”. In addition, the MIC in experiment [4] (MRSA1, Table 4) is 25 µg/mL (≈ 43.9 µM); in [4] (Staphylococcus aureus) it was 25 µg/mL (≈ 43.9 µM). For the same compound, the “SI (selectivity index, CC50/MIC)” value in [4] (MRSA1 vs VERO cells) is 10.

With `Clc1ccccc1C(c1ccccc1)(c1ccccc1)n1ccnc1` [Clotrimazole, reference compound], in the experiment on C. albicans, the zone of inhibition at 10 µg/mL turned out to be 36 mm and the zone of inhibition at 15 µg/mL was found to be 44 mm.

For `CC(=O)C1=C(C)N2NC(C)(c3ccccc3O)N(C(C)C(=O)O)C2=NC1c1ccc(Cl)cc1` (stereo not shown) [Compound 2b, 2-(6-Acetyl-5-(4-chlorophenyl)-2-(2-hydroxyphenyl)-2,7-dimethyl-1,2-dihydro-[1,2,4]triazolo[1,5-a]pyrimidin-3(5H)-yl)propanoic acid], the zone of inhibition at 10 µg/mL in the experiment with S. aureus (ATCC 25923) worked out at 12 mm; with C. albicans, 6 mm; in experiment [3] it was 16 mm; in the experiment with S. pyogenes (ATCC 19615), 10 mm; in the experiment with P. fluorescens (S 97) it was 15 mm. Also, the zone of inhibition at 15 µg/mL was determined as 8 mm in [1], 8 mm with C. albicans, 25 mm in [2] and 29 mm with P. fluorescens (S 97). Besides, in the experiment on Gram-negative bacteria, the “Activity against Gram-negative bacteria” value is reported as “active”.

Regarding `CC(C(=O)O)N1C2=NC(c3ccc(Cl)cc3)c3c([nH]c(=O)[nH]c3=O)N2NC1(C)c1ccccc1O` (stereo not shown) [Compound 5, 2-(5-(4-Chlorophenyl)-2-(2-hydroxyphenyl)-2-methyl-6,8-dioxo-1,2,6,7,8,9-hexahydropyrimido[5,4-e][1,2,4]triazolo[1,5-a]pyrimidin-3(5H)-yl)propanoic acid], the zone of inhibition at 15 µg/mL in the experiment on S. aureus (ATCC 25923) was found to be 26 mm; in experiment [1], 8 mm; with C. albicans, 9 mm; in [2] it was 23 mm; in experiment [3] it was 30 mm; in the experiment with S. pyogenes (ATCC 19615), 25 mm. Also, the zone of inhibition at 15 µg/mL in the experiment with P. fluorescens (S 97) is 28 mm. The zone of inhibition at 10 µg/mL is 7 mm in the experiment on C. albicans, 11 mm in the experiment with S. pyogenes (ATCC 19615) and 15 mm in the experiment on P. fluorescens (S 97). For the same compound, the “Activity against Gram-negative bacteria” value with Gram-negative bacteria is given as “active”.

Source of the values: publication PMC8693849 (RSC Advances, 2021).
